Source: ChEMBL document CHEMBL1121644, “N-(aminophenyl)oxamic acids and esters as potent, orally active antiallergy agents” (1981)
The source made the active and inactive calls. The calls are words filed in the database; no cut-off is given here.

Key:
Rattus norvegicus [1] = test: Antiallergic property in passive cutaneous anaphylaxis (PCA) test in rats upon oral administration; assay type: functional
How it was run: (§1)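 Male Sprague-Dawley rats (200 g) were sensitized id on the shaved back with 0.05 mL of a 1:100 dilution of rat anti-ovalbumin IgE serum. After 48 h they were challenged iv with 1.0 mL of 0.8% ovalbumin containing 5 mg Evans blue, and killed 40 min later. Wheal area (mm²) was taken as the longest diameter times its perpendicular. ED50 is the dose halving wheal size versus control, from regression over at least four log-spaced doses with five rats per dose.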

Rattus norvegicus [2] = test: Antiallergic property in passive cutaneous anaphylaxis (PCA) test in rats upon intraperitoneal administration; assay type: functional; conditions: for ED50: ip; how it was run: as §1
Rattus norvegicus [3] = test: Percent inhibition using passive cutaneous anaphylaxis (PCA assay) in rat at 1 mg/kg upon oral administration; assay type: functional
How it was run: (§2)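 Rats (male Sprague-Dawley, 200 g) were passively sensitized id with 0.05 mL of 1:100 IgE antiserum raised against ovalbumin. After a 48-h latency they were challenged iv with 0.8% ovalbumin (1.0 mL) plus 5 mg Evans blue. Skin was reflected 40 min later and stained wheals measured as longest diameter × perpendicular (mm²). Results are percent inhibition of wheal size versus control.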

Rattus norvegicus [4] = test: Percent inhibition of wheal size in passive cutaneous anaphylaxis (PCA) test at 50 mg/kg upon intraperitoneal administration; assay type: functional; conditions: ip; how it was run: as §2
Rattus norvegicus [5] = test: Percent inhibition of wheal size in passive cutaneous anaphylaxis (PCA) test at 50 mg/kg (administered orally); assay type: functional; conditions: po; how it was run: as §2
Rattus norvegicus [6] = test: Antiallergic property in passive cutaneous anaphylaxis (PCA) test in rats upon intraperitoneal administration; NA=Not active at 100 mg/kg; assay type: functional, organism-based; parameters: dose 100 mg/kg; how it was run: as §1
Rattus norvegicus [7] = test: Percent inhibition of wheal size in passive cutaneous anaphylaxis (PCA) test at 50 mg/kg upon oral administration; assay type: functional; how it was run: as §2
Rattus norvegicus [8] = test: Antiallergic property in passive cutaneous anaphylaxis (PCA) test in rats upon oral administration; NA=Not active at 100 mg/kg; assay type: functional, organism-based; parameters: dose 100 mg/kg; how it was run: as §1

Row | SMILES | ED50 (Rattus norvegicus [1]) [mg/kg] | ED50 (Rattus norvegicus [2]) [mg/kg] | other results
1 | CCOC(=O)C(=O)Nc1cccc(N(C)CC)c1C#N | 0.5 | 0.3 | 
2 | CCOC(=O)C(=O)Nc1cccc(C(=O)OC)c1C#N | 0.8 | 1.2 | 
3 | CCCCNc1cccc(NC(=O)C(=O)OCC)c1C#N | 0.3 | 0.3 | 
4 | CCNc1cccc(NC(=O)C(=O)OCC)c1C#N | 0.03 | 0.03 | 
5 | CCOC(=O)C(=O)Nc1ccc(N)cc1C#N | 8.8 | 1 | 
6 | CCN(C)c1cccc(NC(=O)C(=O)O)c1C#N |  |  | inhibition in vivo at 1 mg/kg (Rattus norvegicus [3]): 56.3%
7 | CCOC(=O)C(=O)Nc1cccc(NC)c1C#N | 0.1 | 0.2 | 
8 | CCOC(=O)C(=O)Nc1cccc(N2CCN(C)CC2)c1C#N.Cl | 10.3 | 0.04 | 
9 | CCNc1cccc(NC(=O)C(=O)O)c1C#N |  |  | inhibition in vivo at 1 mg/kg (Rattus norvegicus [3]): 58.9%
10 | CCOC(=O)C(=O)Nc1ccccc1C#N | 2.9 | 0.4 | 
11 | COC(=O)c1cccc(NC(=O)C(=O)O)c1C#N |  |  | inhibition in vivo at 1 mg/kg (Rattus norvegicus [3]): 24.5%
12 | CC(C)Oc1cccc(NC(=O)C(=O)O)c1C#N |  |  | inhibition in vivo at 1 mg/kg (Rattus norvegicus [3]): 75.1%
13 | CCOC(=O)C(=O)Nc1cccc(N)c1C#N | 0.07 | 0.05 | 
14 | N#Cc1c(N)cccc1NC(=O)C(=O)O |  |  | inhibition in vivo at 1 mg/kg (Rattus norvegicus [3]): 21.2%
15 | CCOC(=O)C(=O)Nc1cccc(NC(C)=O)c1C#N |  |  | inhibition in vivo at 50 mg/kg (Rattus norvegicus [4]): 91%; inhibition in vivo at 50 mg/kg (Rattus norvegicus [5]): 91%
16 | CCOC(=O)C(=O)Nc1cccc(N2CCOCC2)c1C#N | 6.3 | 1.2 | 
17 | CCCCNc1cccc(NC(=O)C(=O)[O-])c1C#N.[Na+] |  |  | % inhibition at 1 mg/kg (Rattus norvegicus [3]): 93.5%
18 | CCOC(=O)C(=O)Nc1cccc(Cl)c1C#N |  |  | inhibition in vivo at 50 mg/kg (Rattus norvegicus [4]): 56%
19 | CCOC(=O)C(=O)Nc1cccc([N+](=O)[O-])c1C#N | 82 | 0.4 | 
20 | Cc1cccc(NC(=O)C(=O)O)c1C#N |  |  | inhibition in vivo at 1 mg/kg (Rattus norvegicus [3]): 32.3%
21 | CCOC(=O)C(=O)Nc1ccc(C(F)(F)F)c(N2CCOCC2)c1C#N | > 100 | 0.1 | 
22 | CCOC(=O)C(=O)Nc1cccc(F)c1C#N | 59 | 1.2 | 
23 | CCOC(=O)C(=O)Nc1c(C#N)cccc1N(C)C |  |  | ED50 (Rattus norvegicus [6]): inactive

Row | SMILES | ED50 (Rattus norvegicus [1]) [mg/kg] | ED50 (Rattus norvegicus [2]) [mg/kg] | other results
24 | CCOC(=O)C(=O)Nc1cccc(C(C)C)c1C#N |  |  | ED50 (Rattus norvegicus [6]): inactive; inhibition in vivo at 50 mg/kg (Rattus norvegicus [7]): 18%
25 | CCOC(=O)C(=O)Nc1cccc(N2CCCCC2)c1C#N |  | 2.2 | ED50 (Rattus norvegicus [8]): inactive
26 | CCCCCOc1cccc(NC(=O)C(=O)OCC)c1C#N |  |  | Inhibition (Rattus norvegicus [2]): 25%
27 | CCOC(=O)C(=O)Nc1ccc([N+](=O)[O-])cc1C#N |  |  | inhibition in vivo at 50 mg/kg (Rattus norvegicus [4]): 33%
28 | CCOC(=O)C(=O)Nc1cccc(OC)c1C#N | 55.5 | 5.3 | 
29 | CCCNc1cccc(NC(=O)C(=O)OCC)c1C#N | 0.7 | 0.5 | 
30 | CCOC(=O)C(=O)Nc1cccc(C)c1C#N | 4.6 | 5.3 | 
31 | CCOC(=O)C(=O)Nc1cccc(N(CC)CC)c1C#N | 0.9 | 0.7 | 
32 | CCN(CC)c1cccc(NC(=O)C(=O)O)c1C#N |  |  | inhibition in vivo at 1 mg/kg (Rattus norvegicus [3]): 99.2%
33 | CCOC(=O)C(=O)Nc1cccc(N2CCCC2)c1C#N |  |  | inhibition in vivo at 50 mg/kg (Rattus norvegicus [7]): 83%; inhibition in vivo at 50 mg/kg (Rattus norvegicus [4]): 83%
34 | CCOC(=O)C(=O)Nc1cc(N(C)C)ccc1C#N | > 100 | 1.9 | 
35 | CNc1cccc(NC(=O)C(=O)[O-])c1C#N.[Na+] | 0.07 |  | inhibition in vivo at 1 mg/kg (Rattus norvegicus [3]): 96%
36 | O=C([O-])c1cc(=O)c2c(OCC(O)COc3cccc4oc(C(=O)[O-])cc(=O)c34)cccc2o1.[Na+].[Na+] [CROMOLYN SODIUM] |  | 8 | ED50 (Rattus norvegicus [8]): inactive
37 | CCCNc1cccc(NC(=O)C(=O)[O-])c1C#N.[Na+] |  |  | % inhibition at 1 mg/kg (Rattus norvegicus [3]): 83.1%
38 | CCOC(=O)C(=O)Nc1ccc(N(C)C)cc1C#N | 2.4 | 1 | 
39 | CCOC(=O)C(=O)Nc1cccc(N(C)C(C)C)c1C#N | 1.2 | 0.3 | 
40 | N#Cc1c(NC(=O)C(=O)O)cccc1N1CCOCC1 |  |  | inhibition in vivo at 1 mg/kg (Rattus norvegicus [3]): 14.1%
41 | CCOC(=O)C(=O)Nc1cccc(Br)c1C#N |  |  | ED50 (Rattus norvegicus [6]): inactive
42 | CCOC(=O)C(=O)Nc1cccc(S(C)(=O)=O)c1C#N |  |  | ED50 (Rattus norvegicus [6]): inactive
43 | CN(C)c1cccc(NC(=O)C(=O)O)c1C#N |  |  | inhibition in vivo at 1 mg/kg (Rattus norvegicus [3]): 54.7%
44 | CCOC(=O)C(=O)Nc1cccc(N(C)C)c1C#N | 4.2 | 0.2 | 
45 | CCOC(=O)C(=O)Nc1cccc(OC(C)C)c1C#N | 1 | 2 | 
